Assay results: ChEMBL document CHEMBL3867488 (ACS Med Chem Lett, 2016)

Assays:
[1] = molecular target: T1, Oxysterols receptor LXR-beta (Homo sapiens) (UniProt P55055); assay: Agonist activity at human LXR-beta expressed in African green monkey CV1 cells measured after 18 to 20 hrs by luciferase reporter gene assay relative to pan agonist 1-(2,4-difluorobenzyl)-2-oxo-6-(4-phenoxyphenyl)-4-(trifluoromethyl)-1,2-dihydropyridine-3-carbonitrile; format: cell-based; conditions: CV-1
T1 sequence (whole entry): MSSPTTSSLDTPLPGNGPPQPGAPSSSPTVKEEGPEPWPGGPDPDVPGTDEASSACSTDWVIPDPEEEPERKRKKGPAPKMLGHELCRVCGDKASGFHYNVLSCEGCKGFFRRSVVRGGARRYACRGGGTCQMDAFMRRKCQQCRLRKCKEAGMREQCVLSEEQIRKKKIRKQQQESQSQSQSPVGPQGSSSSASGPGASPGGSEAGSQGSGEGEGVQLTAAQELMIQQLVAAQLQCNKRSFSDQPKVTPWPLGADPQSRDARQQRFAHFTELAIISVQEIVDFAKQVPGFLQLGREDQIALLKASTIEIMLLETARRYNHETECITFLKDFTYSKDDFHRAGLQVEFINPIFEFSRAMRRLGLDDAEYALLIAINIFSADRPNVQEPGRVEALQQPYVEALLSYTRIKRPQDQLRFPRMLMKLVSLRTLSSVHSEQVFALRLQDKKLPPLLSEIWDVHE

[2] = molecular target: T2, Oxysterols receptor LXR-beta (Homo sapiens, UniProt P55055); assay: Agonist activity at human LXR-beta expressed in African green monkey CV1 cells measured after 18 to 20 hrs by luciferase reporter gene assay; format: cell-based, CV-1
T2 sequence (P55055 whole entry): T1 sequence (whole entry)

[3] = molecular target: Retinoic acid receptor RXR-alpha/oxysterols receptor LXR-beta (Homo sapiens, UniProt P55055); assay: Displacement of [3H]-24,25-epoxycholesterol from human LXRbeta/RXRalpha expressed in baculovirus infected Sf9 cells by scintillation proximity analysis
How it was run: (§1)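 Binding affinity measured using full-length LXRα–RXRα and LXRβ–RXRα heterodimers.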

[4] = molecular target: Retinoic acid receptor RXR-alpha/oxysterols receptor LXR-alpha (Homo sapiens, UniProt Q13133); assay: Displacement of [3H]-24,25-epoxycholesterol from human LXRalpha/RXRalpha expressed in baculovirus infected Sf9 cells by scintillation proximity analysis; how it was run: as §1
[5] = molecular target: T3, Oxysterols receptor LXR-alpha (Homo sapiens, UniProt Q13133); assay: Agonist activity at human LXR-alpha expressed in African green monkey CV1 cells measured after 18 to 20 hrs by luciferase reporter gene assay relative to pan agonist 1-(2,4-difluorobenzyl)-2-oxo-6-(4-phenoxyphenyl)-4-(trifluoromethyl)-1,2-dihydropyridine-3-carbonitrile; format: cell-based; conditions: CV-1, human; read-out: Efficacy
T3 sequence (Q13133 whole entry): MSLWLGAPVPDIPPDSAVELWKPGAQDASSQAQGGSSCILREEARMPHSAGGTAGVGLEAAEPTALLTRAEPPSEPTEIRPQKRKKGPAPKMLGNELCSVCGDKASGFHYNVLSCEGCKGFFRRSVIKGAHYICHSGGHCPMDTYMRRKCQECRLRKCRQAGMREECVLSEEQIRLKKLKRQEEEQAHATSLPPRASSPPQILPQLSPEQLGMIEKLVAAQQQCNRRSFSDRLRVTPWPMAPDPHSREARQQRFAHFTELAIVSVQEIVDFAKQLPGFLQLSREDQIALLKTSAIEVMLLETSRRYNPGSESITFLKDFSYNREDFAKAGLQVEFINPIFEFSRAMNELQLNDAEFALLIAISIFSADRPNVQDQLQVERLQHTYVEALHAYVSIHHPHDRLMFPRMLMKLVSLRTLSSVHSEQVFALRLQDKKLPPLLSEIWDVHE

[6] = molecular target: T2, Oxysterols receptor LXR-beta; assay: Agonist activity at LXR-beta in human HeLa cells assessed as induction of ABCA1 by beta-galactosidase/luciferase reporter gene assay; format: cell-based
How it was run: (§2)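 HeLa cells carrying endogenous LXRα and LXRβ receptors, transfected with an ABCA1 LXREx3 reporter construct; agonist-driven reporter induction measured.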

[7] = molecular target: T3, Oxysterols receptor LXR-alpha; assay: Agonist activity at human LXR-alpha expressed in African green monkey CV1 cells measured after 18 to 20 hrs by luciferase reporter gene assay; format: cell-based, CV-1
[8] = molecular target: T1, Oxysterols receptor LXR-beta (Homo sapiens); assay: Agonist activity at LXR-beta in human HeLa cells assessed as induction of ABCA1 by beta-galactosidase/luciferase reporter gene assay relative to control; format: cell-based; how it was run: as §2
[9] = molecular target: T2, Oxysterols receptor LXR-beta; assay: Agonist activity at LXR-beta in human whole blood assessed as ABCA1 gene induction by measuring ABCA1 mRNA level after 4 hrs by SYBR-Green dye-based Q-PCR analysis; format: tissue-based
[10] = molecular target: T1, Oxysterols receptor LXR-beta (Homo sapiens); assay: (§3) Agonist activity at LXR-beta in human whole blood assessed as ABCA1 gene induction by measuring ABCA1 mRNA level after 4 hrs by SYBR-Green dye-based Q-PCR analysis relative to pan agonist 2-(4-(5-(5-cyano-1-(2,4-difluorobenzyl)-6-oxo-4-(trifluoromethyl)-1,6-dihydropyridin-2-yl)thiophen-2-yl)-3-methylphenyl)acetic acid; format: tissue-based
[11] = Half life in cynomolgus monkey at 1 mg/kg, iv administered as 10 mins infusion by LC/MS/MS analysis; format: ADME, organism-based, Macaca fascicularis; conditions: in vivo
[12] = Clearance in cynomolgus monkey at 0.2 mg/kg, iv administered as cassette dose by LC/MS/MS analysis; format: ADME, organism-based, Macaca fascicularis; conditions: in vivo
[13] = Half life in cynomolgus monkey at 0.2 mg/kg, iv administered as cassette dose by LC/MS/MS analysis; format: ADME, organism-based, Macaca fascicularis; conditions: in vivo
[14] = Half life in human plasma; format: ADME, cell-free
How it was run: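 Human plasma half-life was obtained from a clinical single ascending dose PK study.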

[15] = molecular target: Alpha-1-acid glycoprotein 1 (Homo sapiens, UniProt P02763); assay: Binding affinity to human alpha-1-AGP at 1 uM measured after 4 hrs by equilibrium dialysis method relative to control; format: ADME; conditions: for fraction unbound at 4 h, 1 µM: human alpha-1-acid glycoprotein, read-out: PB; for PB: isolated protein, 4 h, 1 µM
Albumin = Albumin (Homo sapiens, UniProt P02768); assay: Binding affinity to human serum albumin at 1 uM measured after 4 hrs by equilibrium dialysis method relative to control; format: ADME; conditions: for PB: isolated protein, 4 h, 1 µM
[16] = molecular target: T4, Alpha-1-acid glycoprotein (Rattus norvegicus, UniProt P02764); assay: Binding affinity to rat alpha-1-AGP at 1 uM measured after 4 hrs by equilibrium dialysis method relative to control; format: ADME; conditions: rat alpha-1-acid glycoprotein, read-out: PB (converted)
T4 sequence (P02764 whole entry): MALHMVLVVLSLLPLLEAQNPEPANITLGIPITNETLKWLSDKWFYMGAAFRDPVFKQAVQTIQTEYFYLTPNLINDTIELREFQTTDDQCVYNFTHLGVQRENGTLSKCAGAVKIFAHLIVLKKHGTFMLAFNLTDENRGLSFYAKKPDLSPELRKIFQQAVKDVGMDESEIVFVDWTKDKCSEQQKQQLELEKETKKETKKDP

[17] = Binding affinity to dog alpha-1-AGP at 1 uM measured after 4 hrs by equilibrium dialysis method relative to control; format: ADME, Canis lupus familiaris; conditions: dog alpha-1-acid glycoprotein, read-out: PB (converted)
[18] = molecular target: T2, Oxysterols receptor LXR-beta; assay: Agonist activity at LXR-beta in human whole blood assessed as ABCG1 gene induction by measuring ABCA1 mRNA level after 4 hrs by SYBR-Green dye-based Q-PCR analysis; format: tissue-based
[19] = molecular target: T1, Oxysterols receptor LXR-beta (Homo sapiens); assay: as §3, with “as ABCG1” for “as ABCA1”; format: tissue-based
[20] = Half life in cynomolgus monkey at 0.25 mg/kg, iv administered as 10 mins infusion by LC/MS/MS analysis; format: ADME, organism-based, Macaca fascicularis; conditions: in vivo
How it was run: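 Cynomolgus monkey intravenous PK, with n = 2 animals at the 0.25 mg/kg dose. Plasma clearance (mL/min/kg) and terminal t1/2 (h) derived from the plasma concentration–time profile.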

Sequence of Albumin (P02768 whole entry): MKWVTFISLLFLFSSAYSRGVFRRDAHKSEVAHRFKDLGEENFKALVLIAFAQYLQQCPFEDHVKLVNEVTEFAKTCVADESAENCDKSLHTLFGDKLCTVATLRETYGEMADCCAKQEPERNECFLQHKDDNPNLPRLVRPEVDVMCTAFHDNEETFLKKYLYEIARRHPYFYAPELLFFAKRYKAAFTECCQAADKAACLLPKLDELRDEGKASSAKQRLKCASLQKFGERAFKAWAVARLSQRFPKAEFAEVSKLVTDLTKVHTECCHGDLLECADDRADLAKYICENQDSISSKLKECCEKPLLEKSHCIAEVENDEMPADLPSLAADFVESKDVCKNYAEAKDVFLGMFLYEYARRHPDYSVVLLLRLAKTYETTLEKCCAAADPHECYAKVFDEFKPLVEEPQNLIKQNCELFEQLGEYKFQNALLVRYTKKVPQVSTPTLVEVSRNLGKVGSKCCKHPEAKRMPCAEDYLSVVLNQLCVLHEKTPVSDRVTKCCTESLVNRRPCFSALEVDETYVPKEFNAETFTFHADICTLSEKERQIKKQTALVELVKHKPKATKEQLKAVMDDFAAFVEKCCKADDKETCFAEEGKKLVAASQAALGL
Sequence of Retinoic acid receptor RXR-alpha/oxysterols receptor LXR-alpha (P19793 whole entry, one chain of several): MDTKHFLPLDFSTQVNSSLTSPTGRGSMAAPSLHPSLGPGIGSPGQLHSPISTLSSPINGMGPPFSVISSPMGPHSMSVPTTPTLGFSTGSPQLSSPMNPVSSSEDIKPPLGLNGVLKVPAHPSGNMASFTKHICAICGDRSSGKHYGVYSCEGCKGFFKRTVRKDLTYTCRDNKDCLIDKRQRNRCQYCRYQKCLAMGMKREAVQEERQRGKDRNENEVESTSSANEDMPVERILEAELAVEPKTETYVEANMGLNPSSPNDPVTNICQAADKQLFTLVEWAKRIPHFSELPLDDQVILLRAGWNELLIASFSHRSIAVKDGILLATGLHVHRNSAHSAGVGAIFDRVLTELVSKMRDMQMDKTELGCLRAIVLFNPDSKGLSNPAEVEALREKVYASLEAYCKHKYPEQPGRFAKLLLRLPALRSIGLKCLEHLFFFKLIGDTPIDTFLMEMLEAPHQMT
Sequence of Retinoic acid receptor RXR-alpha/oxysterols receptor LXR-beta (P19793 whole entry, one chain of several): as above
Sequence of Alpha-1-acid glycoprotein 1 (P02763 whole entry): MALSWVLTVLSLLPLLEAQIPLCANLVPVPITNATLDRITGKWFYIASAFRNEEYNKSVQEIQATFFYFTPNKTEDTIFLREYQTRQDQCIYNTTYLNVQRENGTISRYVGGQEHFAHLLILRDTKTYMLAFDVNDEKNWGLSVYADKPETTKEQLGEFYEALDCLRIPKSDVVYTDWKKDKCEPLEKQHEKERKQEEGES

Efficacy [1] [%]	EC50 [2] [nM]	Ki [3] [nM]	Ki [4] [nM]	Emax [5] [%]	EC50 [6] [nM]	EC50 [7] [nM]	Efficacy [8] [%]	EC50 [9] [nM]	Efficacy [10] [%]	Compound	other results
72	42	6	38	25	3	30	23	15	43	CC(C)(O)c1cn(-c2ccc(-c3cc(F)c(CO)c(S(C)(=O)=O)c3)cc2)c(C(C)(C)c2c(Cl)cccc2Cl)n1	
				38	33	220	50	1200	55	CC(C)(O)c1cn(-c2ccc(-c3cccc(S(C)(=O)=O)c3)cc2)c(C(C)(C)c2ccccc2Cl)n1 [BMS-779788]	t1/2 [11]: 7.4 h; clearance [12]: 2.9 mL/min/kg; half-life [13]: 8.9 h; half-life [14]: 100 to 200 h; fraction unbound at 4 h, 1 µM [15]: 0.001; fraction unbound at 4 h, 1 µM (Albumin; human serum albumin, read-out: PB): 0.028 to 0.03; fraction unbound at 4 h, 1 µM [16]: 0.08; fraction unbound at 4 h, 1 µM [17]: 0.02; EC50 [18]: 1100 nM; Efficacy [19]: 60%
83	72	10	53	29	8	76	43	57	47	CC(C)(O)c1cn(-c2ccc(-c3cc(F)c(CO)c(S(C)(=O)=O)c3)cc2)c(C(C)(C)c2ccccc2Cl)n1	clearance [12]: 8.4 mL/min/kg; half-life [13]: 5.6 h; PB [15]: 86.6%; PB (Albumin): 95.5%
74	170	13	74	46	12	110	56	300	46	CC(C)(O)c1cn(-c2ccc(-c3ccc(CO)c(S(C)(=O)=O)c3)cc2)c(C(C)(C)c2ccccc2Cl)n1	PB [15]: 90.2%; PB (Albumin): 96.1%
93	220	40	180	47	21	120	68	870	47	CC(O)c1ccc(-c2ccc(-n3cc(C(C)(C)O)nc3C(C)(C)c3ccccc3Cl)cc2)cc1S(C)(=O)=O (configuration not stated)	clearance [12]: 5.6 mL/min/kg; half-life [13]: 5.5 h
41	170	11	16	20	18	99	42	380	32	CC(C)(O)c1cn(-c2ccc(-c3cccc(S(C)(=O)=O)c3)cc2)c(C(C)(C)c2c(Cl)cccc2Cl)n1	fraction unbound at 4 h, 1 µM [15]: 0.004 to 0.01; PB (Albumin): 97.9%
50	60	5	31	39	9	100	54	300	72	CC(C)(O)c1cn(-c2ccc(-c3ccc(CO)c(S(C)(=O)=O)c3)cc2)c(Cc2ccccc2Cl)n1	t1/2 [20]: 0.8 h
67	25	13	17	18	2	12	9	23	17	CC(c1c(Cl)cccc1Cl)c1nc(C(C)(C)O)cn1-c1ccc(-c2cc(F)c(CO)c(S(C)(=O)=O)c2)cc1F (configuration not stated)	
79	50	18	9	25	2	57	29	46	35	CC(C)(O)c1cn(-c2ccc(-c3cc(F)c(CO)c(S(C)(=O)=O)c3)cc2F)c(C(C)(C)c2ccccc2Cl)n1	
51	27	48	50	6	2	8	12	5	16	CC(C)(O)c1cn(-c2ccc(-c3cc(F)c(CO)c(S(C)(=O)=O)c3)cc2Cl)c(C(C)(C)c2c(Cl)cccc2Cl)n1	
86	20	14	70	15	1	11	30	41	33	CC(C)(O)c1cn(-c2ccc(-c3cc(F)c(CO)c(S(C)(=O)=O)c3)cc2F)c(C(C)(C)c2c(F)cccc2Cl)n1	
54	140	11	75	17	5	69	43	42	51	CC(C)(O)c1cn(-c2ccc(-c3cc(F)c(CO)c(S(C)(=O)=O)c3)cc2)c(Cc2c(Cl)cccc2Cl)n1	
68	160	14	81	13	12	130	15	43	28	CC(C)(O)c1cn(-c2ccc(-c3cc(F)c(CO)c(S(C)(=O)=O)c3)cc2)c(C(C)(C)c2ccccc2F)n1	
